# Bridge positions count the residues as written; N and C are the ends. Square brackets hold non-standard residues; d marks the D form. Peptide text beside a SMILES is read from it. * marks the point of attachment. Heptanoyl(6-Me) = CC(C)CCCCC(=O)*; Octanoyl(7-Me) = CC(C)CCCCCC(=O)*; X1 = CC[C@H](C)CCCCC(=O)*; Dab = NCC[C@H](N)C(=O)O; Nva = CCC[C@H](N)C(=O)O
# Key:
# Escherichia coli [1] = test: Antibacterial activity against Escherichia coli ATCC 25922 after 18 hrs by agar dilution method; assay type: functional; conditions: ATCC 25922, 18 h
# How it was run: (§1)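 Serial two-fold agar dilution per CLSI; bacteria cultured in Mueller-Hinton broth, inoculum about 10^4 cfu/spot; final concentrations 0.03-128 µg/mL; plates incubated 35 °C for 18 h. MIC = lowest concentration preventing visible growth; representative of at least two independent experiments, a third run when the two disagreed.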
# Escherichia coli [2] = test: Antibacterial activity against extended-spectrum beta-lactamase producing Escherichia coli isolate 14-11 after 18 hrs by agar dilution method; assay type: functional; conditions: isolate 14-11, 18 h; how it was run: as §1
# Klebsiella pneumoniae [3] = test: Antibacterial activity against extended-spectrum beta-lactamase producing Klebsiella pneumoniae 700603 after 18 hrs by agar dilution method; assay type: functional; conditions: Klebsiella pneumoniae, 700603, 18 h; how it was run: as §1
# Klebsiella pneumoniae [4] = test: Antibacterial activity against NDM-1 producing Klebsiella pneumoniae ATCC BAA-2146 after 18 hrs by agar dilution method; assay type: functional; conditions: ATCC BAA-2146, 18 h; how it was run: as §1
# Pseudomonas aeruginosa = test: Antibacterial activity against Pseudomonas aeruginosa ATCC 27853 after 18 hrs by agar dilution method; assay type: functional; conditions: ATCC 27853, 18 h; how it was run: as §1
# Acinetobacter baumannii = test: Antibacterial activity against Acinetobacter baumannii ATCC 19606 after 18 hrs by agar dilution method; assay type: functional; conditions: ATCC 19606 = CIP 70.34 = JCM 6841, 18 h; how it was run: as §1
# [5] = (§2) Cytotoxicity against African green monkey Vero cells after 72 hrs by MTT assay; assay type: cell-based; conditions: chlorocebus sabaeus, Vero cells
# How it was run: (§3)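 Vero cells seeded at 2x10^3 cells/well, incubated 24 h at 37 °C, 5% CO2, then exposed to compound 72 h; MTT added for 2 h, medium removed, formazan dissolved in DMSO, absorbance read at 570 nm. Viability relative to untreated cells (100%); CC50 as mean ± SD of three independent experiments, each in triplicate.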
# [6] = Acute toxicity in iv dosed ICR mouse assessed as survival measured daily for 7 days; assay type: organism-based; conditions: in vivo
# How it was run: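 ICR mice, 18 to 22 g, 4 weeks old, 10 per group (5 male, 5 female). Four to five intravenous dose groups per compound. Survival recorded daily for 7 days. LD50 (dose per kg body weight lethal to 50%) calculated by the Bliss method. LD50 values compared by one-way ANOVA.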
# Mus musculus [7] = test: Nephrotoxicity in ICR mouse assessed as tubular dilation at 2.5 mg/kg, iv bid for 7 days measured after 2 hrs post last dose by hematoxylin and eosin staining based assay; assay type: toxicity, organism-based; conditions: in vivo
# How it was run: (§4)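 ICR mice, 18-22 g, 4 weeks old, n=8 per group (4 male, 4 female); component in saline (0.25 mg/mL, kept at 4 °C) given iv at 2.5 mg/kg twice daily, 8 h apart, for 7 days. Kidneys taken 2 h after last dose, formalin-fixed, paraffin-embedded, sectioned, H&E stained and examined by light microscopy; saline controls included.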
# Mus musculus [8] = test: Nephrotoxicity in ICR mouse assessed as induction of prominent nuclei at 2.5 mg/kg, iv bid for 7 days measured after 2 hrs post last dose by hematoxylin and eosin staining based assay; assay type: toxicity, organism-based; conditions: in vivo; how it was run: as §4
# Mus musculus [9] = test: Nephrotoxicity in ICR mouse assessed as pale tubular casts at 2.5 mg/kg, iv bid for 7 days measured after 2 hrs post last dose by hematoxylin and eosin staining based assay; assay type: toxicity, organism-based; conditions: in vivo; how it was run: as §4
# Vero = test: as §2; assay type: cell-based; conditions: chlorocebus sabaeus, vero, 72 h; how it was run: as §3
Molecule,MIC (Escherichia coli [1]) [µg/mL],MIC (Escherichia coli [2]) [µg/mL],MIC (Klebsiella pneumoniae [3]) [µg/mL],MIC (Klebsiella pneumoniae [4]) [µg/mL],MIC (Pseudomonas aeruginosa) [µg/mL],MIC (Acinetobacter baumannii) [µg/mL],CC50 at 72 h [5] [µg/mL],LD50 at 168 h [6] [mg/kg],Activity (Mus musculus [7]),Activity (Mus musculus [8]),Activity (Mus musculus [9]),CC50 (Vero) [µg/mL]
CC(C)CCCCC(=O)N[C@@H](CCN)C(=O)N[C@H](C(=O)N[C@@H](CCN)C(=O)N[C@H]1CCNC(=O)[C@H]([C@@H](C)O)NC(=O)[C@H](CCN)NC(=O)[C@H](CCN)NC(=O)[C@H]([C@@H](C)O)NC(=O)[C@@H](CC(C)C)NC(=O)[C@H](CCN)NC1=O)[C@@H](C)O,0.5,0.25,0.5,0.5,0.5,1,276,13,Non-Toxic,Non-Toxic,Non-Toxic,–
CCC[C@@H]1NC(=O)[C@@H](CC(C)C)NC(=O)[C@H](CCN)NC(=O)[C@@H](NC(=O)[C@H](CCN)NC(=O)[C@@H](NC(=O)[C@H](CCN)NC(=O)CCCCC(C)C)[C@@H](C)O)CCNC(=O)[C@H]([C@@H](C)O)NC(=O)[C@H](CCN)NC(=O)[C@H](CCN)NC1=O ({Heptanoyl(6-Me)}-[Dab]T[Dab][Dab][Dab][dL][Nva][Dab][Dab]T; lactam 4-C),0.5,0.25,0.5,0.5,1,0.5,168,12.4,–,–,–,–
COLISTIN,–,–,–,–,–,–,–,–,–,–,–,95
CC[C@H](C)CCCCC(=O)N[C@@H](CCN)C(=O)N[C@H](C(=O)N[C@@H](CCN)C(=O)N[C@H]1CCNC(=O)[C@H]([C@@H](C)O)NC(=O)[C@H](CCN)NC(=O)[C@H](CCN)NC(=O)[C@H]([C@@H](C)O)NC(=O)[C@@H](CC(C)C)NC(=O)[C@H](CCN)NC1=O)[C@@H](C)O (X1-[Dab]T[Dab][Dab][Dab][dL]T[Dab][Dab]T; lactam 4-C),0.25,≤ 0.03,0.25,0.5,1,0.5,96,11.4,–,–,–,–
CC(C)CCCCC(=O)N[C@@H](CCN)C(=O)N[C@H](C(=O)N[C@@H](CCN)C(=O)N[C@H]1CCNC(=O)[C@H]([C@@H](C)O)NC(=O)[C@H](CCN)NC(=O)[C@H](CCN)NC(=O)[C@H](CC(C)C)NC(=O)[C@@H](Cc2ccccc2)NC(=O)[C@H](CCN)NC1=O)[C@@H](C)O [POLYMYXIN B2] ({Heptanoyl(6-Me)}-[Dab]T[Dab][Dab][Dab][dF]L[Dab][Dab]T; lactam 4-C),0.5,0.5,1,1,2,0.5,159,12.6,Toxic,Toxic,Toxic,–
CC(C)CCCCC(=O)N[C@@H](CCN)C(=O)N[C@H](C(=O)N[C@@H](CCN)C(=O)N[C@H]1CCNC(=O)[C@H]([C@@H](C)O)NC(=O)[C@H](CCN)NC(=O)[C@H](CCN)NC(=O)[C@H](C(C)C)NC(=O)[C@@H](CC(C)C)NC(=O)[C@H](CCN)NC1=O)[C@@H](C)O ({Heptanoyl(6-Me)}-[Dab]T[Dab][Dab][Dab][dL]V[Dab][Dab]T; lactam 4-C),0.5,0.25,0.5,0.5,2,1,225,13.2,–,–,–,–
CC(C)CCCCC(=O)N[C@@H](CCN)C(=O)N[C@H](C(=O)N[C@H](CO)C(=O)N[C@H]1CCNC(=O)[C@H]([C@@H](C)O)NC(=O)[C@H](CCN)NC(=O)[C@H](CCN)NC(=O)[C@H]([C@@H](C)O)NC(=O)[C@@H](CC(C)C)NC(=O)[C@H](CCN)NC1=O)[C@@H](C)O ({Heptanoyl(6-Me)}-[Dab]T[dS][Dab][Dab][dL]T[Dab][Dab]T; lactam 4-C),0.25,0.12,0.5,0.5,4,0.12,318,20.5,Toxic,Toxic,Toxic,–
CC[C@H](C)CCCCC(=O)N[C@@H](CCN)C(=O)N[C@H](C(=O)N[C@@H](CCN)C(=O)N[C@H]1CCNC(=O)[C@H]([C@@H](C)O)NC(=O)[C@H](CCN)NC(=O)[C@H](CCN)NC(=O)[C@H](C(C)C)NC(=O)[C@@H](CC(C)C)NC(=O)[C@H](CCN)NC1=O)[C@@H](C)O (X1-[Dab]T[Dab][Dab][Dab][dL]V[Dab][Dab]T; lactam 4-C),0.5,0.5,1,0.5,2,0.5,131,–,–,–,–,–
CC(C)CCCCC(=O)N[C@@H](CCN)C(=O)N[C@H](C(=O)N[C@@H](CCN)C(=O)N[C@H]1CCNC(=O)[C@H]([C@@H](C)O)NC(=O)[C@H](CCN)NC(=O)[C@H](CCN)NC(=O)[C@H](CC(C)C)NC(=O)[C@@H](CC(C)C)NC(=O)[C@H](CCN)NC1=O)[C@@H](C)O [COLISTIN B] ({Heptanoyl(6-Me)}-[Dab]T[Dab][Dab][Dab][dL]L[Dab][Dab]T; lactam 4-C),0.5,0.5,1,1,2,0.5,244,11.3,Non-Toxic,Non-Toxic,Non-Toxic,–
CC(C)CCCCCC(=O)N[C@@H](CCN)C(=O)N[C@H](C(=O)N[C@@H](CCN)C(=O)N[C@H]1CCNC(=O)[C@H]([C@@H](C)O)NC(=O)[C@H](CCN)NC(=O)[C@H](CCN)NC(=O)[C@H](CC(C)C)NC(=O)[C@@H](CC(C)C)NC(=O)[C@H](CCN)NC1=O)[C@@H](C)O ({Octanoyl(7-Me)}-[Dab]T[Dab][Dab][Dab][dL]L[Dab][Dab]T; lactam 4-C),1,1,1,1,2,1,87,–,–,–,–,–
CC[C@H](C)[C@@H]1NC(=O)[C@@H](CC(C)C)NC(=O)[C@H](CCN)NC(=O)[C@@H](NC(=O)[C@H](CCN)NC(=O)[C@@H](NC(=O)[C@H](CCN)NC(=O)CCCCC(C)C)[C@@H](C)O)CCNC(=O)[C@H]([C@@H](C)O)NC(=O)[C@H](CCN)NC(=O)[C@H](CCN)NC1=O,1,0.5,0.5,1,2,1,199,12.9,–,–,–,–
CC(C)CCCCC(=O)N[C@@H](CCN)C(=O)N[C@H](C(=O)N[C@H](CO)C(=O)N[C@H]1CCNC(=O)[C@H]([C@@H](C)O)NC(=O)[C@H](CCN)NC(=O)[C@H](CCN)NC(=O)[C@H]([C@@H](C)O)NC(=O)[C@@H](Cc2ccccc2)NC(=O)[C@H](CCN)NC1=O)[C@@H](C)O ({Heptanoyl(6-Me)}-[Dab]T[dS][Dab][Dab][dF]T[Dab][Dab]T; lactam 4-C),0.25,0.25,0.5,0.5,2,0.25,> 500,17,Non-Toxic,Non-Toxic,Non-Toxic,–
